Experimental data from paper PMC12675685 (Parasitology Research, 2025).
Entries after “also recorded” stand apart in the source; their conditions may differ. Counter-ions that a name gives are not always drawn. Like-named read-outs stand apart in the source and are kept apart here.

Tests used:
MDOK cells = test: Cytotoxicity on host cells; type: cell-based, sheep; details: for toxicity to MDOK cells, relative level: compared among the tested compounds; for IC50: read-out: IC50 in MDOK cells, CCK-8
Babesia sp. Xinjiang = test: Anti-proliferation assay in Babesia sp. Xinjiang; type: cell-based; details: for inhibitory effect on BxjG5 proliferation: concentrations increased to 200 μM, data not shown; for inhibition of BxjG5 growth in vitro, in words: 48, 72 and 96 h
Outline: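 Monoclonal BxjG5 line grown in RPMI 1640 with 20% FBS and 5% fresh sheep RBCs, 37 °C, humidified 5% CO2. Cultures seeded at 1% parasitemia with serial dilutions in medium (200 μΜ to 0.005 μΜ), run 48, 72 or 96 h, with drug-containing medium renewed every 48 h. DMSO controls (≤0.4%). Parasitemia counted on Giemsa smears (2,000–4,000 RBCs), inhibition taken relative to control, and curves fitted. Three experiments, triplicate wells.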

Babesia microti = test: In vivo anti-Babesia activity in B. microti-infected BALB/c mice; details: for effect on B. microti parasite burden in vivo, in words: furamidine 2 mg/kg bw, BIX-01294 10 mg/kg bw, DA 30 mg/kg bw i.p.
Babesia duncani = test: In vivo anti-Babesia activity in B. duncani-infected hamsters; set-up: species or system LVG Golden Syrian Hamsters; details: for effect on B. duncani growth in vivo, in words / day post-treatment on which mortality reached 100% / mean parasitemia (parasite burden): furamidine 2 mg/kg bw; for effect on B. duncani growth in vivo, in words: BIX-01294 7.35 mg/kg bw i.p.; for day post-treatment on which mortality reached 100% / mean parasitemia (parasite burden): i.p. daily for five days, BIX-01294 7.35 mg/kg bw
Outline: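 Twenty 12-week-old hamsters were infected i.p. with 2,500 B. duncani-infected RBCs and split randomly into four equal groups. Dosing began once parasites appeared on Giemsa smears (parasitemia ≈ 1%): 200 μl i.p. daily for five days of vehicle (DMSO/PBS 1:1), test compounds or diminazene aceturate 20 mg/kg bw. Parasitemia was followed on smears and survival recorded. Groups were compared by one-way ANOVA with Tukey–Kramer.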

Plasmodium falciparum = details: read-out: IC50 against Plasmodium falciparum; ref Malmquist et al. [2012]; cited from earlier work
Babesia divergens = details: cited from earlier work; for IC50: read-out: IC50 on B. divergens, ref Nehrbass-Stuedli et al. [2011]
B. microti = details: ref Nehrbass-Stuedli et al. [2011], cited from earlier work
[1] = In vivo safety evaluation of furamidine in healthy BALB/c mice; details: 2 mg/kg bw i.p. daily for 5 consecutive days
Outline: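 Healthy female BALB/c mice, 6–8 weeks old (n = 5/group), received vehicle (DMSO/PBS) or test compound i.p. daily for 5 days. Clinical signs were checked twice daily and weight each morning before dosing. Blood was taken retro-orbitally under isoflurane 24 h after the last dose: EDTA-K2 blood for haematology, serum for biochemistry. Livers were fixed in 4% paraformaldehyde and stained with H&E.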

[2] = Babesia, 48 h, read-out: IC50 in Babesia sp. Xinjiang
[3] = Babesia, 72 h, read-out: IC50 in Babesia sp. Xinjiang
[4] = Babesia, 96 h, read-out: IC50 in Babesia sp. Xinjiang
[5] = Babesia, 96 h, read-out: IC50 on BxjG5 growth

Nc1ncnc2c1ncn2[C@@H]1O[C@H](C[C@@H](N)CC[C@H](N)C(=O)O)[C@@H](O)[C@H]1O [Sinefungin]
inhibition rate on MDOK cells (MDOK cells; concentrations increased to 100 μM): < 30%
IC50 (Babesia sp. Xinjiang; [2]): 2.14 ± 0.07 µM
IC50 (Babesia sp. Xinjiang; [3]): 2.25 ± 0.34 µM
IC50 (Babesia sp. Xinjiang; [4]): 2.89 ± 1.1 µM

O=C([C@@H](Cc1cccc(C(F)(F)F)c1)NS(=O)(=O)c1cc(F)c2c(c1)CCNC2)N1CCCC1 [PFI-2 hydrochloride]
IC50 (Babesia sp. Xinjiang; [2]): 16.5 ± 0.86 µM
IC50 (Babesia sp. Xinjiang; [3]): 10.7 ± 0.82 µM
IC50 (Babesia sp. Xinjiang; [4]): 17.5 ± 1.09 µM

CN1C(=O)[C@@]23C[C@]4([C@]56C[C@@]78SS[C@@](CO)(C(=O)N7[C@H]5Nc5ccccc56)N(C)C8=O)c5ccccc5N[C@@H]4N2C(=O)[C@]1(CO)SS3 [Chaetocin]
inhibition rate on MDOK cells (MDOK cells; concentrations exceeded 10 μM): greater than 70%
IC50 (Babesia sp. Xinjiang; [2]): > 200 µM
IC50 (Babesia sp. Xinjiang; [3]): > 200 µM
IC50 (Babesia sp. Xinjiang; [4]): > 200 µM
inhibitory effect on BxjG5 proliferation (Babesia sp. Xinjiang): did not observe any obvious inhibitory effect

COc1cc2nc(N3CCCN(C)CC3)nc(NC3CCN(Cc4ccccc4)CC3)c2cc1OC [BIX-01294]
effect on B. microti parasite burden in vivo, in words (Babesia microti): did not appear to inhibit Babesia growth in vivo
effect on B. duncani growth in vivo, in words (Babesia duncani): did not appear to inhibit Babesia growth in vivo
day post-treatment on which mortality reached 100% (Babesia duncani): 2 days
mean parasitemia (parasite burden) (Babesia duncani): approximately 20%
IC50 (Plasmodium falciparum): 0.075 ± 0.036 µM
IC50 (Babesia sp. Xinjiang; [2]): 0.47 ± 0.1 µM
IC50 (Babesia sp. Xinjiang; [3]): 0.35 µM
IC50 (Babesia sp. Xinjiang; [4]): 0.29 µM
IC50 (Babesia sp. Xinjiang; [5]): 0.29 to 0.47 µM
inhibitory activity against B. divergens in vitro, in words (Babesia divergens; ref Vanheer and Kafsack [2021]): moderate inhibitory activity

O=C(Nc1cccc(C2=NCCN2)c1)Nc1cccc(C2=NCCN2)c1 [Imidocarb dipropionate]
toxicity to MDOK cells, relative level (MDOK cells): intermediate levels
inhibition of BxjG5 growth in vitro, in words (Babesia sp. Xinjiang): effectively inhibit BxjG5 growth in vitro at nanomolar concentrations
IC50 (Babesia sp. Xinjiang; [3]): 0.03 µM
IC50 (Babesia sp. Xinjiang; [4]): 0.02 µM

CCN(CC)Cc1cc(Nc2ccnc3cc(Cl)ccc23)ccc1O [Amodiaquine]
toxicity to MDOK cells, relative level (MDOK cells): intermediate levels
IC50 (Babesia sp. Xinjiang; [2]): 33.2 ± 2.19 µM
IC50 (Babesia sp. Xinjiang; [3]): 23.9 ± 1.47 µM
IC50 (Babesia sp. Xinjiang; [4]): 26.6 ± 1.49 µM
IC50 (Babesia sp. Xinjiang; [5]): ~26 µM

N=C(N)c1ccc(-c2ccc(-c3ccc(C(=N)N)cc3)o2)cc1 [Furamidine]
complete suppression of parasitemia up to day (Babesia microti; furamidine 2 mg/kg): 50 dpi
day posttreatment on which parasitemia peaked (Babesia microti; furamidine 2 mg/kg bw i.p.): 3 days
complete suppression of parasites through (B. microti; 3.125 mg/kg): 13 days
anti-parasite activity in B. microti-infected NMRI mouse model, in words (B. microti; 25 mg/kg): totally cure
effect on B. duncani growth in vivo, in words (Babesia duncani): effectively inhibited the growth; also recorded: did not completely eliminate parasites
day post-treatment on which mortality reached 100% (Babesia duncani): 6 days
mean parasitemia (parasite burden) (Babesia duncani): less than 10%
body weight gain versus vehicle control [1]: no significant difference
hematological and biochemical analyses versus vehicle control [1]: no significant differences
liver histopathology (H&E) [1]: appeared normal
toxicity to MDOK cells, relative level (MDOK cells): intermediate levels
IC50 (MDOK cells; 24 h): 98.81 ± 0.6 µM
IC50 (MDOK cells; 48 h): 45.36 ± 0.43 µM
IC50 (MDOK cells; 72 h): 43.01 ± 0.24 µM
inhibition of BxjG5 growth in vitro, in words (Babesia sp. Xinjiang): effectively inhibit BxjG5 growth in vitro at nanomolar concentrations
IC50 (Babesia sp. Xinjiang; [2]): 0.03 µM
IC50 (Babesia sp. Xinjiang; Babesia, read-out: IC50 on BxjG5): 0.02 µM
IC50 (Babesia divergens; strain 1903): 0.0368 µM
IC50 (Babesia divergens; strain 4201): 0.0358 µM

CCOCC1(COCC)CCC(c2[nH]ncc2CN(C)CCNC)CC1.Cl.Cl.Cl [GSK3368715]
IC50 (MDOK cells; 24 h): > 100 µM
IC50 (MDOK cells; 48 h): > 100 µM
IC50 (MDOK cells; 72 h): > 100 µM
inhibitory effect on BxjG5 proliferation (Babesia sp. Xinjiang): did not observe any obvious inhibitory effect
IC50 (Babesia sp. Xinjiang; read-out: IC50 in Babesia sp. Xinjiang, 48 h incubation, BxjG5): > 200 µM
IC50 (Babesia sp. Xinjiang; read-out: IC50 in Babesia sp. Xinjiang, 72 h incubation, BxjG5): > 200 µM
IC50 (Babesia sp. Xinjiang; read-out: IC50 in Babesia sp. Xinjiang, 96 h incubation, BxjG5): > 200 µM

CCCc1cc(C)[nH]c(=O)c1CNC(=O)c1cc(-c2ccc(N3CCN(C(C)C)CC3)nc2)cc2c1cnn2C(C)C [UNC-1999]
inhibition rate on MDOK cells (MDOK cells; concentrations exceeded 10 μM): greater than 70%
IC50 (Babesia sp. Xinjiang; [2]): 5.15 ± 1.31 µM
IC50 (Babesia sp. Xinjiang; [3]): 3.88 ± 1 µM
IC50 (Babesia sp. Xinjiang; [4]): 4.7 ± 1.03 µM

CCCc1cc(C)[nH]c(=O)c1CNC(=O)c1cc(-c2ccnc(N3CCN(C)CC3)c2)cc2c1cnn2C(C)C [GSK343]
IC50 (Babesia sp. Xinjiang; [2]): 7.25 ± 0.75 µM
IC50 (Babesia sp. Xinjiang; [3]): 6.88 ± 0.51 µM
IC50 (Babesia sp. Xinjiang; [4]): 7.04 ± 0.56 µM

Cc1cn(CCN2CCN(c3ccccc3-c3cc(C#N)cc(C(=O)NCCCN4CCCC4)c3)CC2)c2ccccc12 [LLY-507]
inhibition rate on MDOK cells (MDOK cells; concentrations exceeded 10 μM): greater than 70%
IC50 (Babesia sp. Xinjiang; [2]): 4.02 ± 0.74 µM
IC50 (Babesia sp. Xinjiang; [3]): 3.25 ± 0.46 µM
IC50 (Babesia sp. Xinjiang; [4]): 2.58 ± 0.63 µM

CC(=O)NCC(=O)O.CC(=O)NCC(=O)O.N=C(N)c1ccc(N=NNc2ccc(C(=N)N)cc2)cc1 [DA, Diminazene Aceturate]
effect on B. microti parasite burden in vivo, in words (Babesia microti): effectively decreased the parasite burden
deaths until day 43 posttreatment (Babesia duncani; DA 20 mg/kg bw i.p. daily for five days): 0/4
